System: MS2 coat protein
Assay: apparent Kd, MS2 coat protein; higher = weaker binding; RNA-MaP array; FMN 200 µM where present
Outline: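 SNAP-549-labelled MS2 coat protein, doubled from 0.7 or 1.5 nM to 3 µM, was titrated over designs transcribed by stalled E. coli RNA polymerase on Illumina sequencing-chip clusters. Titrations were run without and then with constant ligand in 100 mM Tris-HCl pH 7.5, 80 mM KCl, 4 mM MgCl2, BSA, DTT, yeast tRNA and Tween-20. The apparent Kd is the median of filtered per-cluster fits to green signal normalised to red-channel RNA signal and control-cluster median Fmax.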

[1] = designed as: OFF switch for flavin mononucleotide, no ligand
[2] = ligand present: flavin mononucleotide, designed as: OFF switch for flavin mononucleotide
[3] = designed as: ON switch for flavin mononucleotide, no ligand
[4] = ligand present: flavin mononucleotide, designed as: ON switch for flavin mononucleotide

**Q.** Which “apparent Kd” value [1] does the source give for “ACUUACUGAGGAUAUACAUAGAUUUACAUGAGGAUCACCCAUGUUCCUCUAUGUAUAUAUGUAGAAGGCAGAAGUU” here?
**A.** 26.3 nM

**Q.** And the “apparent Kd” value [2]?
**A.** 97.8 nM

**Q.** With “GCUGCAUAGUCAGGAUAUGCAAAGUAAUGUAUGGAAACAUACAUUACAACAUGAGGAUCACCCAUGUAGAAGGGACUGUGCAGU” as the sequence, how does the “apparent Kd” value [1] read?
**A.** 13.9 nM

**Q.** And the “apparent Kd” value [2]?
**A.** 12.2 nM

**Q.** How did the “apparent Kd” value [3] turn out when “CUCUAGCUCACAGGAUAUGGGUGUCGACGAUGCCCAGAAGGGUGAUUUGGCACAUGAGGAUCACCCAUGUGGGCGCUUGAAUAU” was run?
**A.** 44.5 nM

**Q.** And the “apparent Kd” value [4]?
**A.** 94.3 nM

**Q.** For “AUCAGCUCGUCAGGAUAUACGUCACUGCGUCAGCAGUGUGGUAAGAUCACAUGAGGAUCACCCAUGUAGAAGGGACAAGCUGAU”, which “apparent Kd” value [1] is on record?
**A.** 13.1 nM

**Q.** What about the “apparent Kd” value [2] of the same sequence?
**A.** 270 nM

**Q.** Which results are given for “GGUCGUCACAUUAACAUGAGGAUCACCCAUGUAUAAAGACAUGAGGAUAUGCAUCCUAAUUGGAUGCAGAAGGCAUGGACGACC”?
**A.** apparent Kd [3]: 9.7 nM; apparent Kd [4]: 6.13 nM

**Q.** Which results are given for “ACAUGAGGAUCACCCAUGUUGAAUGAGGAUAUUUGACUGCGCAUGAGGUUCUCCCAUGUUCAACCGGAGAAGGUAUUAAUAAUU”?
**A.** apparent Kd [3]: 267 nM; apparent Kd [4]: 160 nM

**Q.** With “AGGAGAAAUGUAGGAUAUGGAUAUAUAUAUGGGCAAAGCGCAUAUAUAUAUCCAGAAGGACAUGAGGAUCACCCAUGUUUCCCU” as the sequence, how does the “apparent Kd” value [1] read?
**A.** 11.8 nM

**Q.** And the “apparent Kd” value [2]?
**A.** 13 nM

**Q.** Which results are given for “GCACGACAUGUAGGAUAUCGAGCGCCGGGCGCUCGAGAAGGACAUGAGGAUCACCCAUGUAUUCUGAGUGACCGAGGUCGUUGC”?
**A.** apparent Kd [1]: 47.9 nM; apparent Kd [2]: 431 nM

**Q.** How did the “apparent Kd” value [1] turn out when “GGGUGACAUGAGGAUCACCCAUGUCAGGAUAUCUAGGGCAGAUGCUGGGAGCGUUCGCAGAGAAGGGACCAGAU” was run?
**A.** 52.3 nM

**Q.** And the “apparent Kd” value [2]?
**A.** 46.1 nM

**Q.** With “AACCUAUUACAGAAGGCCAGCUACAUGAGGAUCACCCAUGUCGAGUCAUGGAGGAUAUGUAGUAAUUCACUCGCAGAUGAGUAC” as the sequence, how does the “apparent Kd” value [3] read?
**A.** 29.8 nM

**Q.** And the “apparent Kd” value [4]?
**A.** 5.33 nM

**Q.** Which “apparent Kd” value [1] does the source give for “GCCAGUUAUGUAGGAUAUGCGCAGCGAGCCUGAGCAGAAGGACAUGAGGAUCACCCAUGUGUUGCGGUUUGAGUACUGAUCGCU” here?
**A.** 24.6 nM

**Q.** And the “apparent Kd” value [2]?
**A.** 130 nM

**Q.** Which results are given for “GGUGCCAUGUAGAAGGCAGAUCUGAUUCAGAUCUGAGGAUAUACAUGAGGAUCACCCAUGUAAAGGCACCUCACGAGAGUGCAA”?
**A.** apparent Kd [1]: 10.5 nM; apparent Kd [2]: 34.6 nM

**Q.** With “CAGGUAGACUGAGGAUAUACAAUAAGACCUAGUCUAUCUAGGUCAAUCACAUGAGGAUCACCCAUGUAGAAGGCAGUCUGCCUG” as the sequence, how does the “apparent Kd” value [1] read?
**A.** 17.3 nM

**Q.** And the “apparent Kd” value [2]?
**A.** 36.2 nM

**Q.** “AUUAUGACCGAGUUAUACCUCUAAACAUGAGGAUCACCCAUGUAGGAUAUCAGCACGAUAAGUGCUGAGAAGGACAUCUCGGUC” was tested. Which “apparent Kd” value [1] did it give?
**A.** 17.2 nM

**Q.** What about the “apparent Kd” value [2] of the same sequence?
**A.** 27 nM

**Q.** With “ACAUGAGACUAAGGAUAUGAUGUACCUAUAUGUGACAUGAGGAUCACCCAUGUGGUAAGUAUGACUCAGAAGGUAGAGAUAUGU” as the sequence, how does the “apparent Kd” value [3] read?
**A.** 222 nM

**Q.** What about the “apparent Kd” value [4] of the same sequence?
**A.** 77.3 nM

**Q.** How did the “apparent Kd” value [1] turn out when “UUGUUAUGUGUAGGAUAUGCAUAUUAUUAUUAUGCAGAAGGACAUGAGGAUCACCCAUGUAUAUUAUUAUUAUAUAUUAUAUAU” was run?
**A.** 28.7 nM

**Q.** And the “apparent Kd” value [2]?
**A.** 37 nM

**Q.** How did the “apparent Kd” value [1] turn out when “CGGCAUCAUGUAGGAUAUGCGUGGCGAAGCUAUGCAGAAGGACAUGAGGAUCACCCAUGUCUUAGCUAGCGUACUAGCUUGCCG” was run?
**A.** 6.24 nM

**Q.** What about the “apparent Kd” value [2] of the same sequence?
**A.** 16.6 nM

**Q.** Which “apparent Kd” value [1] does the source give for “AAGGAUAGAGGAUAUACAUAGAUACAGAUUCAUGUGGAACUACAUGAGGAUCACCCAUGUAGAAGGCUAUCCUA” here?
**A.** 40.1 nM

**Q.** And the “apparent Kd” value [2]?
**A.** 262 nM

**Q.** “AAUAACAGAGGAUAUACUGUUUUAUGUAUUUAUUAUUUUAAACAUGAGGAUCACCCAUGUAGAAGGCUGAGUAA” was tested. Which “apparent Kd” value [1] did it give?
**A.** 24.6 nM

**Q.** What about the “apparent Kd” value [2] of the same sequence?
**A.** 23.4 nM

**Q.** What does the source list for “UUUGCAUUCCGAGGAUAUUCAUUUAAUGUCUUCACAUGAGGAUCACCCAUGUGGCGCUUGCGCCGGGAGAAGGCGGUUUGCUUU”?
**A.** apparent Kd [3]: 28.6 nM; apparent Kd [4]: 29.3 nM

**Q.** Which results are given for “AAAACAUGAGGAUCACCCAUGUAUAGAUCGGUUGAUAGGAGUGAGGAUAUGCUUAAAAUAAGGUAGCAGAAGGCACUGGGUACA”?
**A.** apparent Kd [3]: 37.1 nM; apparent Kd [4]: 40.1 nM

**Q.** How did the “apparent Kd” value [3] turn out when “UGUAUUAACGGAGGAUAUCGAUAUCAAACAUGAGGAUCACCCAUGUUGAGGAUCACCCAUGUCCACGAGAAGGCCGGCGUACUC” was run?
**A.** 30.3 nM

**Q.** And the “apparent Kd” value [4]?
**A.** 30 nM

**Q.** Which “apparent Kd” value [1] does the source give for “GAACUGAAGCAUAGCUUUAGUCGUACAUGAGGAUCACCCAUGUAGGAUAUGGUAGGCAUCGCUUACUAGAAGGAUAGAGUGAUC” here?
**A.** 172 nM

**Q.** And the “apparent Kd” value [2]?
**A.** 87.1 nM

**Q.** With “UUGGGACUAUCAGGAUAUGGUGUAGCCUAGUAAAGGACAUGAGGAUCACCCAUGUACCAUUGGUACCAGAAGGGAUGAUCCUAC” as the sequence, how does the “apparent Kd” value [3] read?
**A.** 173 nM

**Q.** What about the “apparent Kd” value [4] of the same sequence?
**A.** 46 nM

**Q.** “UUCCUCGUUGUGAGGAUAUCGUCCUAUUUUUGUUACGAGAAGGCACAUGAGGAUCACCCAUGUUACUUGAUGUU” was tested. Which “apparent Kd” value [1] did it give?
**A.** 19.9 nM

**Q.** What about the “apparent Kd” value [2] of the same sequence?
**A.** 71 nM

**Q.** For “ACAGUUCUGCAAGGAUAUCGUUCUAGUUUAGUACGAGAAGGUGCUUUAGUUUUUUCUUUGUGUUGACAUGAGGAUCACCCAUGU”, which “apparent Kd” value [1] is on record?
**A.** 23.4 nM

**Q.** What about the “apparent Kd” value [2] of the same sequence?
**A.** 15.2 nM

**Q.** With “GUCAGCUCGUGAGGAUAUACUACACUGCUUCGGCAGUGUAUUAAGAUCACAUGAGGAUCACCCAUGUAGAAGGCACGAGCUGAU” as the sequence, how does the “apparent Kd” value [1] read?
**A.** 5.95 nM

**Q.** What about the “apparent Kd” value [2] of the same sequence?
**A.** 17 nM

**Q.** Which “apparent Kd” value [3] does the source give for “UCUAAUUAAAAUGAUUCAUCAACACAGGAUAUACCCGCAACAUGAGGAUCACCCAUGUAGGCCCGGUAGAAGGGUGCUUGGGAG” here?
**A.** 20.5 nM

**Q.** And the “apparent Kd” value [4]?
**A.** 6.9 nM

**Q.** With “AAAGUGUGAGGAUAUCCGGGACUGGGCCGGGAGGUUCGGAAGGAGAAGGCACAUGAGGAUCACCCAUGUAACGG” as the sequence, how does the “apparent Kd” value [1] read?
**A.** 59.3 nM

**Q.** What about the “apparent Kd” value [2] of the same sequence?
**A.** 44.3 nM

**Q.** “CCUGAGUCAGGAUAUUGUACCAGCCUGAAGCCAGGCUGACCCAAGAAGGGACAUGAGGAUCACCCAUGUGAAAA” was tested. Which “apparent Kd” value [1] did it give?
**A.** 27 nM

**Q.** What about the “apparent Kd” value [2] of the same sequence?
**A.** 25.6 nM

**Q.** What does the source list for “GACUCGGGUGCAGGAUAUCCGCCGGAUCGCAGUGGAGAAGGGCGCCAAGCGAACAUGAGGAUCACCCAUGUAUCGGAGUUGAAC”?
**A.** apparent Kd [3]: 56.9 nM; apparent Kd [4]: 10.4 nM

**Q.** Which results are given for “UCGCCACAUGAGGAUCACCCAUGUCAGGAUAUCUAGAUGCGUCUUGAGCUCAAGCGCUGGAGAAGGGAUUGGGU”?
**A.** apparent Kd [1]: 235 nM; apparent Kd [2]: 67.5 nM

**Q.** Which “apparent Kd” value [1] does the source give for “UGCUGGUGACAGCAUCCAUCAAAACAUGAGGAUCACCCAUGUAGAAGGCUGUACGGUUACCGUACAGAGGAUAUACAAUGAUGA” here?
**A.** 13.9 nM

**Q.** And the “apparent Kd” value [2]?
**A.** 22.2 nM

**Q.** “AUAUAAAAUAUAGGAUAUGGAAACAUGAGGAUCACCCAUGUAUGAUAAGAUAAAUUAUGAUAUAGCCAGAAGGAUACAAUAUAA” was tested. Which “apparent Kd” value [3] did it give?
**A.** 31.3 nM

**Q.** What about the “apparent Kd” value [4] of the same sequence?
**A.** 38.3 nM

**Q.** “CUUCGACAUGAGGAUCACCCAUGUCAGGAUAUUGUUUAUCUGGUUUUUUACAGAUAUACAAGAAGGGAUGUGUU” was tested. Which “apparent Kd” value [1] did it give?
**A.** 27.5 nM

**Q.** And the “apparent Kd” value [2]?
**A.** 24.6 nM

**Q.** “UUUUAACAUGAGGAUCACCCAUGUGAGGAUAUCGAAAUUUAUAUUUAUAUUAAUAAUUCGAGAAGGCACAUUUU” was tested. Which “apparent Kd” value [1] did it give?
**A.** 172 nM

**Q.** And the “apparent Kd” value [2]?
**A.** 165 nM

From the EternaBench riboswitch data
